The full list was thinned out, with hits kept by preference.
T cruzi growth-1 = inhibitors of T. cruzi proliferation; inhibition, % at 8.34 µM; AID 624255; T. cruzi beta-gal in NIH3T3, GalScreen luminescence, 90 h; 5.9% of 77,000 active;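 active = mean inhibition above about 93%, with at least 55% of replicates each passing it, limit read from the data, passing the limit was not always enough; inconclusive = only one of those two conditions holds; inactive = neither condition holds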
IDH1 mut inh = inhibitors of human IDH1 R132H. O75874. IDH1 R132H reductase, diaphorase/resazurin fluorescence, 60 min. inhibition, % at 10 µM. 0.18% of 70,000 active. AID 624101; in the data active = inhibition above about 34%; inconclusive = no clear call, values can overlap the other calls; inactive = below about 11%;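 also: 0% = DMSO and 100% = no enzyme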
GASC1 inh = inhibitors of human demethylase GASC-1 KDM4C; Q9H3R0; GST-KDM4C 2-372, H3K9me3 peptide, LANCE TR-FRET; inhibition, % at 12.5 µM; 0.15% of 96,000 active; AID 720574;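 active = mean replicate inhibition above about 25%, with at least 55% of replicates also reaching it, limit read from the data, passing the limit was not always enough; inconclusive = only one of those two conditions met; inactive = neither condition met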
Target sequence (Q9H3R0 2-372 limits assumed): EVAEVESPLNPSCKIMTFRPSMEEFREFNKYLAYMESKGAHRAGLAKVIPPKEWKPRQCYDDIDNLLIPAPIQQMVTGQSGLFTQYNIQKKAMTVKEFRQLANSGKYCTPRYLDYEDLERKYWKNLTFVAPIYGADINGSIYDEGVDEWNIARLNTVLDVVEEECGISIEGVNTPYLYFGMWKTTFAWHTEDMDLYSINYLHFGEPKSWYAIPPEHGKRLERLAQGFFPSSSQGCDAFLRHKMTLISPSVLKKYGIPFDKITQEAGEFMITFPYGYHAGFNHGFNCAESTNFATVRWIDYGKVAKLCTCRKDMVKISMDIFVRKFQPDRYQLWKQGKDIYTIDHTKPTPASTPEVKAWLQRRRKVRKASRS
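System – N-terminal GST-fused human GASC-1 (KDM4C) fragment, residues 2-372 · Input – enzyme final amount 10 nM · Technique – LANCE TR-FRET, Eu antibody, ULight-streptavidin, EDTA, ex 340 nm, em 618/671 nm · Medium – HEPES buffer, pH 7.5, plus ascorbate · Incubation – enzyme reaction 30 min, then detection 60 min, both room temperature · Reagent – H3K9me3 peptide with Fe(II)/2OG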
T cruzi growth-2 = inhibitors of T. cruzi proliferation; AID 651739; 72% of 5,600 active; T. cruzi beta-gal in NIH3T3, GalScreen luminescence, 90 h; inhibition, % at 8.35 µM; shares compounds with T cruzi growth-1;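 active = mean replicate inhibition above about 95% and at least 55% of replicates individually reaching it, limit read from the data; inconclusive = only one of the two criteria is met; inactive = neither criterion is met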
T cruzi growth-3 = Trypanosoma cruzi proliferation inhibition | shares compounds with T cruzi growth-1 | T. cruzi beta-gal in NIH3T3, GalScreen luminescence, 90 h | inhibition, % at 2.09 µM | 21% of 5,600 active | AID 651740;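 active = mean inhibition above about 95%, with at least 55% of replicates also reaching it, limit read from the data; inconclusive = meets just one of the two conditions; inactive = meets neither condition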;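 also: plate controls were neutral control median for no effect and positive control median for full effect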
NIH3T3 tox = NIH/3T3 (mouse) viability loss; NIH/3T3 viability, CellTiter-Glo ATP luminescence, 90 h; cytotoxicity (signal decrease), % at 8.35 µM; 14% of 5,600 active; shares compounds with T cruzi growth-1;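 active = mean signal decrease across replicates above about 35% based on untreated-well scatter, with enough replicates individually passing, limit read from the data; inconclusive = no rule stated though some were filed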;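 also: 0% = median of neutral control wells and 100% = median of positive control wells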
3T3 cytotox 2 = NIH/3T3 (mouse) viability loss. shares compounds with T cruzi growth-1. NIH/3T3 viability, CellTiter-Glo ATP luminescence, 90 h. inhibition, % at 24.9 µM. 56% of 5,600 active;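 active = mean loss of cell viability signal at or above a set limit, and enough replicates individually reaching it; inconclusive = meets only the mean limit or only the replicate share; inactive = meets neither condition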;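 also: 0% = median of neutral control wells and 100% = median of positive control wells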
Active calls of the source: *.

O=C(C[C@@H]1C[C@@H]2c3cc(NS(=O)(=O)c4ccc(F)cc4)ccc3O[C@@H]2[C@H](CO)O1)NCc1ccccc1 was read as T cruzi growth-1 -14, IDH1 mut inh 0 and GASC1 inh -1.
`CCc1csc(N2[C@H](C#N)[C@@H](c3ccc(-c4cccc(F)c4)cc3)[C@H]2CO)n1` gave T cruzi growth-1 100*, GASC1 inh -1, T cruzi growth-2 108*, T cruzi growth-3 89, NIH3T3 tox 29 and 3T3 cytotox 2 31*.
COc1cccc(S(=O)(=O)N2CCCCN3[C@H](CO)[C@@H](c4ccc(C#CC(C)C)cc4)[C@@H]3C2)c1 was read as T cruzi growth-1 inconclusive, GASC1 inh 0, T cruzi growth-2 99*, T cruzi growth-3 83, NIH3T3 tox 7 and 3T3 cytotox 2 55*.
Screening O=C(Nc1ccccc1)N1CCCCN2[C@H](CO)[C@@H](c3ccc(Br)cc3)[C@H]2C1 returned T cruzi growth-1 85 and GASC1 inh -1.
For C[C@@H]1CCCCO[C@H](CN(C)Cc2ccc(Cl)c(Cl)c2)[C@@H](C)CN([C@H](C)CO)C(=O)c2cc(NC(=O)Nc3cccc4ccccc34)ccc2O1 the results were T cruzi growth-1 inconclusive, IDH1 mut inh 2, GASC1 inh 0, T cruzi growth-2 111*, T cruzi growth-3 75, NIH3T3 tox -1 and 3T3 cytotox 2 -12.
`COc1ccc(NC(=O)Nc2ccc3c(c2)C(=O)N([C@@H](C)CO)C[C@@H](C)[C@H](CN(C)Cc2ccccc2)OCCCC[C@H](C)O3)cc1` gave T cruzi growth-1 100*, GASC1 inh 1, T cruzi growth-2 110*, T cruzi growth-3 42, NIH3T3 tox 9 and 3T3 cytotox 2 35*.
For CCC(=O)N1CC[C@@H]2[C@H]1c1cc(-c3ccc(C#N)cc3)ccc1N(C)[C@H]2CO the results were T cruzi growth-1 81 and GASC1 inh -1.
CSc1ncc(Cl)c(C(=O)Nc2sc3c(c2C(=O)NCC2CCCO2)CCC3)n1 (centres undefined) was read as IDH1 mut inh 0.
Screening CCCC#Cc1ccc2c(c1)O[C@H](CN(C)Cc1ccc3c(c1)OCO3)[C@@H](C)CN([C@@H](C)CO)S2(=O)=O returned T cruzi growth-1 91, IDH1 mut inh -2 and GASC1 inh 1.
`C[C@H]1CCCCO[C@@H](CN(C)CC2CCCCC2)[C@@H](C)CN([C@@H](C)CO)C(=O)c2cc(NC(=O)Nc3ccc4c(c3)OCO4)ccc2O1` gave T cruzi growth-1 99*, GASC1 inh 2, T cruzi growth-2 inconclusive, T cruzi growth-3 109*, NIH3T3 tox 41* and 3T3 cytotox 2 106*.
Screening Cc1cc(-c2cccs2)c(C#N)c(SCC(=O)Nc2cccc(F)c2)n1 returned IDH1 mut inh 0.
C[C@@H]1CN([C@H](C)CO)C(=O)c2cc(NC(=O)Cc3ccccc3)ccc2O[C@@H]1CN(C)Cc1ccc(C(F)(F)F)cc1 was read as T cruzi growth-1 34, IDH1 mut inh -1 and GASC1 inh 0.
`C[C@@H]1CN([C@@H](C)CO)S(=O)(=O)c2ccc(C3=CCCCC3)cc2O[C@H]1CN(C)Cc1ccncc1` gave T cruzi growth-1 114*, IDH1 mut inh 14, GASC1 inh 1, T cruzi growth-2 95*, T cruzi growth-3 107*, NIH3T3 tox 46* and 3T3 cytotox 2 95*.
O=C(NCC1CC1)[C@H]1[C@H](CO)[C@H]2Cn3c(ccc(C4=CCCCC4)c3=O)[C@H]2N1Cc1ccccc1F was read as T cruzi growth-1 99*, GASC1 inh 3, T cruzi growth-2 88, T cruzi growth-3 17, NIH3T3 tox 9 and 3T3 cytotox 2 66*.
C[C@@H]1CN([C@@H](C)CO)S(=O)(=O)c2ccc(C#CC3CCCC3)cc2O[C@@H]1CN(C)Cc1cccnc1 was read as T cruzi growth-1 103*, GASC1 inh -1, T cruzi growth-2 101*, T cruzi growth-3 inconclusive, NIH3T3 tox 60* and 3T3 cytotox 2 106*.
Cc1ccc(S(=O)(=O)N(C)C[C@H]2Oc3cc(C#Cc4ccccc4)ccc3S(=O)(=O)N([C@H](C)CO)C[C@H]2C)cc1 was read as IDH1 mut inh -1 and GASC1 inh -1.

High-throughput results as filed in PubChem BioAssay.
